In experiment [1] the target is T1, Polyunsaturated fatty acid 5-lipoxygenase (Rattus norvegicus) (UniProt P12527).
T1 sequence (whole entry): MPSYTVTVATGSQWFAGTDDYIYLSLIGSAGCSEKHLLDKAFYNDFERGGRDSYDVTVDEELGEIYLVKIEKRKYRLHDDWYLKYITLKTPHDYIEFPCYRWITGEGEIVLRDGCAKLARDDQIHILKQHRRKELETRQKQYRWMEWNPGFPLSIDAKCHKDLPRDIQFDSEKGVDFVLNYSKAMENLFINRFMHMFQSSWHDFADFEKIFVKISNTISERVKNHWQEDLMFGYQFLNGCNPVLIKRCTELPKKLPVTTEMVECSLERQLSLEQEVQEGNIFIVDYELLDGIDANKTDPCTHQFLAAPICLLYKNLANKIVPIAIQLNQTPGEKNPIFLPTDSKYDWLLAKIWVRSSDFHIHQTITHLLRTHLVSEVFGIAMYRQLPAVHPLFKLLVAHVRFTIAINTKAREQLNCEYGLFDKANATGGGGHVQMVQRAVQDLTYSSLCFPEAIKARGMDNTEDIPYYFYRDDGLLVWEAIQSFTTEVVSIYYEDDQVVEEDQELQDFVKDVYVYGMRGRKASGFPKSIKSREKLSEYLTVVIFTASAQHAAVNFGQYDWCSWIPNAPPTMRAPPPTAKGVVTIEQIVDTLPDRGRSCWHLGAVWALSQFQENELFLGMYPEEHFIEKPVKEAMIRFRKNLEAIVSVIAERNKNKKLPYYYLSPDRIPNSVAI
Nature of the experiment: In vitro inhibitory activity against Lipoxygenase in rat neutrophils at a dose of 50 uM. In short, it runs like this: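 Neutrophils come from the 4 h pleural exudate of male Wistar-Lewis rats given iv BSA plus intrapleural rabbit anti-BSA IgG. Cells are washed, red cells lysed with NH4Cl, and resuspended at about 5×10^6 cells/0.1 mL in Tris pH 7.4 with NaCl and 1 mM CaCl2. Cells are preincubated with compound 4 min at room temperature.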

Experiment [2] relates to Rattus norvegicus. Nature of the experiment: Compound was tested in vivo for antiinflammatory activity against chronic adjuvant arthritic rat by prophylactic inhibition 2 degree paw after peroral administration of 10 mg/kg of dose. To be noted: route oral. It counts as functional. The procedure, abridged:
(§1)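 Prophylactic adjuvant arthritis: heat-killed Mycobacterium tuberculosis powder in paraffin oil (6 mg/mL), 0.1 mL injected into the left hind paw. Drug given orally 1 h before adjuvant, then for 21 consecutive days; controls received methyl cellulose. Left (1°) and right (2°) hind paw volumes were measured by plethysmograph.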

Experiment [3] has as its system Rattus norvegicus. Nature of the experiment: Compound was tested in vivo for antiinflammatory activity against chronic adjuvant arthritic rat by prophylactic inhibition 1 degree paw after peroral administration of 10 mg/kg of dose. It counts as functional. To be noted: route oral. The procedure, abridged:
as §1

For experiment [4], the target named is Cyclooxygenase (Rattus norvegicus) (UniProt P35355+Q63921). As to the kind of experiment: In vitro inhibitory activity against Prostaglandin G/H synthase in rat neutrophils at a dose of 50 uM.
Experiment [5] has as its system Rattus norvegicus. Nature of the experiment: In vivo antiinflammatory activity against rats by RPAR(reverse passive Arthus reaction) synovitis method. The class given is functional. On the set-up: concentration or dose not given beside the values. In short, it runs like this: (§2)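 Lewis rats, oral drug or placebo 1 h before iv BSA (2.28 mg in saline), then intraarticular rabbit anti-BSA (0.54 mg) into one knee and saline into the other, under light anesthesia. Second oral dose at 3 h; the total of both doses is the calculated dose. About 17 h after induction, subpatellar tissue with synovium is excised and weighed. Response is antibody-minus-saline knee weight, tested by analysis of variance.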

In experiment [6] the test system is Rattus norvegicus. Nature of the experiment: Compound was tested in vivo for antiinflammatory activity against rats by RPAR(reverse passive Arthus reaction) synovitis method ata dose of 50 mg/kg, po. It counts as functional. In short, it runs like this:
as §2

Experiment [7] has as its system Rattus norvegicus. As to the kind of experiment: Tested in vivo for antiinflammatory activity against chronic adjuvant arthritic rat by prophylactic inhibition 2 degree paw after peroral administration of 10 mg/kg of dose. It counts as functional. To be noted: route oral. In short, it runs like this: (§3)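 Prophylactic regimen, rats. Adjuvant is heat-killed Mycobacterium tuberculosis ground to a fine powder in paraffin oil (6 mg/mL); 0.1 mL is injected into the left hind paw. Oral drug is given 1 h before adjuvant challenge, then for 21 consecutive days; controls receive methyl cellulose. Left (1°) and right (2°) hind paw volumes are measured by plethysmograph.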

For experiment [8], the system named is Rattus norvegicus. Nature of the experiment: Tested in vivo for antiinflammatory activity against chronic adjuvant arthritic rat by prophylactic inhibition 1 degree paw after peroral administration of 10 mg/kg of dose. The class given is functional. The conditions noted are these: route oral. The procedure, abridged: as §3
The subject of experiment [9] is Rattus norvegicus. As to the kind of experiment: Compound was tested in vivo for antiinflammatory activity against chronic adjuvant arthritic rat by prophylactic inhibition 1 degree paw after peroral administration of 25 mg/kg of dose. It counts as functional. The conditions noted are these: route oral.
Experiment [10] concerns Rattus norvegicus. As to the kind of experiment: Compound was tested in vivo for antiinflammatory activity against chronic adjuvant arthritic rat by prophylactic inhibition 2 degree paw after peroral administration of 25 mg/kg of dose. It counts as functional. The conditions noted are these: route oral.
The test system of experiment [11] is Rattus norvegicus. As to the kind of experiment: Compound was tested in vivo for antiinflammatory activity against chronic adjuvant arthritic rat by prophylactic inhibition 1 degree paw after peroral administration of 36 mg/kg of dose. The conditions noted are these: po.
In experiment [12] the test system is Rattus norvegicus. As to the kind of experiment: Compound was tested in vivo for antiinflammatory activity against chronic adjuvant arthritic rat by prophylactic inhibition 2 degree paw after peroral administration of 18 mg/kg of dose. To be noted: po.
The subject of experiment [13] is Rattus norvegicus. Nature of the experiment: Compound was tested in vivo for antiinflammatory activity against chronic adjuvant arthritic rat by prophylactic inhibition 2 degree paw after peroral administration of 36 mg/kg of dose. The conditions noted are these: po.
Experiment [14] deals with Rattus norvegicus. Nature of the experiment: Tested in vivo for antiinflammatory activity against chronic adjuvant arthritic rat by prophylactic inhibition 2 degree paw after peroral administration of 9 mg/kg of dose. The conditions noted are these: route oral. The class given is functional. In short, it runs like this:
as §3

The subject of experiment [15] is Rattus norvegicus. Nature of the experiment: Compound was tested in vivo against chronic adjuvant arthritic rat by prophylactic inhibition 2 degree paw. Relative potency with respect to (8-Benzyl-5-hydroxy-1,3-dimethyl-6-propyl-1H,8H-1,3,4b,8,9-pentaaza-fluorene-2,4,7-trione). It counts as functional.
For experiment [16], the system named is Rattus norvegicus. Nature of the experiment: Tested in vivo for antiinflammatory activity against chronic adjuvant arthritic rat by prophylactic inhibition 1 degree paw after peroral administration of 9 mg/kg of dose. It counts as functional. To be noted: route oral. In short, it runs like this: as §3
The species named for experiment [17] is Rattus norvegicus. As to the kind of experiment: Compound was tested for intestinal Ulcerogenic effect in rats, activity expressed as lesion score. The class given is functional. The procedure, abridged: (§4)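 Normal fed rats were gavaged once daily for three consecutive days at 10–300 mg/kg and killed 24 h after the last dose. Intestines were examined for ulcers, recording incidence per group of 8 and a lesion score (±SE).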

Experiment [18] has as its system Rattus norvegicus. As to the kind of experiment: Compound was tested for intestinal ulcerogenic effect in rats at a dose of 10 mg/kg. It counts as functional. In short, it runs like this: as §4
For experiment [19], the species on record is Rattus norvegicus. Nature of the experiment: Compound was tested for gastric Ulcerogenic effect in rats, activity expressed as lesion length.
Experiment [20] is filed under the species Rattus norvegicus. Nature of the experiment: Compound was tested for intestinal Ulcerogenic effect in rats, activity expressed as ulcer incidence. The class given is functional. In short, it runs like this: as §4

What is called inhibition is how much of the control response was suppressed. Broadly, the inhibition in vivo is the share of the control response that was lost under treatment. A word on the Inhibition: it is the percentage by which the read-out fell short of the control.

Values joined by “and” are separate entries in the source; they are usually repeats but may differ in a detail not shown here. Equal entries are not always repeated.

Consider `C=CCc1c(O)n(Cc2ccccc2)c2nc3c(c(=O)n(C)c(=O)n3C)n2c1=O`, for which the inhibition was 16% and 20% in experiment [1]; 16% in [4]. For the same compound, the inhibition in vivo at 10 mg/kg with Rattus norvegicus [2] and in the experiment on Rattus norvegicus [3] was 16% each time. In the experiment on Rattus norvegicus [5], this compound returned an Inhibition of 29%.

In turn, `CCCc1c(O)n(C(C)c2ccccc2)c2nc3c(c(=O)n(C)c(=O)n3C)n2c1=O` (configuration not stated) returned an inhibition in vivo at 50 mg/kg in the experiment with Rattus norvegicus [6] of 0%.

Consider `C#CCc1c(O)n(Cc2ccccc2)c2nc3c(c(=O)n(C)c(=O)n3C)n2c1=O`, for which the inhibition is 11% and 7% in experiment [1]; 9% in [4]. The inhibition in vivo at 10 mg/kg in the experiment on Rattus norvegicus [7] was 27%; in the experiment on Rattus norvegicus [8], 6%. Also, the Inhibition with Rattus norvegicus [5] worked out at 27%.

Take `CCOC(=O)c1ccc(Cn2c(O)c(CC=C(C)C)c(=O)n3c4c(=O)n(C)c(=O)n(C)c4nc23)cc1`: the inhibition in vivo at 25 mg/kg with Rattus norvegicus [9] was 0%; in the experiment with Rattus norvegicus [10], 10%.

Regarding `CCCCc1c(O)n(Cc2ccccc2)c2nc3c(c(=O)n(C)c(=O)n3C)n2c1=O`, the inhibition in vivo at 36 mg/kg with Rattus norvegicus [11] turned out to be 52%; with Rattus norvegicus [13], 79%. For the same compound, in the experiment with Rattus norvegicus [12], the inhibition in vivo at 18 mg/kg was 64%. The inhibition in vivo at 9 mg/kg in the experiment on Rattus norvegicus [14] was determined as 55%; with Rattus norvegicus [16], 17%. The same compound gave an Inhibition in the experiment with Rattus norvegicus [5] of 48%. For the same compound, the Relative potency in the experiment on Rattus norvegicus [15] was 2.1.

In the case of `CC(C)=CCc1c(O)n(Cc2ccc([S+](C)[O-])cc2)c2nc3c(c(=O)n(C)c(=O)n3C)n2c1=O` (configuration not stated), the inhibition in vivo at 25 mg/kg in the experiment on Rattus norvegicus [9] came to 13%; in the experiment with Rattus norvegicus [10], 47%.

In the experiment on Rattus norvegicus [6], `Cc1c(O)n(Cc2ccccc2F)c2nc3c(c(=O)n(C)c(=O)n3C)n2c1=O` showed an inhibition in vivo at 50 mg/kg of 0%.

With `COc1ccc2c(c1)c(CC(=O)O)c(C)n2C(=O)c1ccc(Cl)cc1` [INDOMETHACIN], the Lesion length in the experiment filed under Rattus norvegicus [17] came out at 4.2 mm rat-1. For the same compound, the Ulcer incidence in the experiment on Rattus norvegicus [18] and in the experiment filed under Rattus norvegicus [20] was 8 number/group throughout. The compound also displayed a Length in the experiment filed under Rattus norvegicus [19] of 5 mm rat-1.

(Values after ChEMBL document CHEMBL1123282, “Antiinflammatory activity of substituted 6-hydroxypyrimido[2,1-f]purine-2,4,8(1H,3H,9H)-triones. Atypical nonsteroidal antiinflammatory agents” (J Med Chem, 1986).)
